pKi: −log10 of the molar value. The source made the active and inactive calls. The rule behind the calls is not given here.
Legend:
[1] = target: T1, Protein deacetylase HDAC6 (Homo sapiens, UniProt Q9UBN7); assay: Inhibition of full length recombinant human N-terminal GST-tagged HDAC6 expressed in baculovirus-infected Sf9 insect cells using RHKK(Ac)AMC as substrate after 90 mins by fluorimeter
T1 sequence (Q9UBN7 whole entry): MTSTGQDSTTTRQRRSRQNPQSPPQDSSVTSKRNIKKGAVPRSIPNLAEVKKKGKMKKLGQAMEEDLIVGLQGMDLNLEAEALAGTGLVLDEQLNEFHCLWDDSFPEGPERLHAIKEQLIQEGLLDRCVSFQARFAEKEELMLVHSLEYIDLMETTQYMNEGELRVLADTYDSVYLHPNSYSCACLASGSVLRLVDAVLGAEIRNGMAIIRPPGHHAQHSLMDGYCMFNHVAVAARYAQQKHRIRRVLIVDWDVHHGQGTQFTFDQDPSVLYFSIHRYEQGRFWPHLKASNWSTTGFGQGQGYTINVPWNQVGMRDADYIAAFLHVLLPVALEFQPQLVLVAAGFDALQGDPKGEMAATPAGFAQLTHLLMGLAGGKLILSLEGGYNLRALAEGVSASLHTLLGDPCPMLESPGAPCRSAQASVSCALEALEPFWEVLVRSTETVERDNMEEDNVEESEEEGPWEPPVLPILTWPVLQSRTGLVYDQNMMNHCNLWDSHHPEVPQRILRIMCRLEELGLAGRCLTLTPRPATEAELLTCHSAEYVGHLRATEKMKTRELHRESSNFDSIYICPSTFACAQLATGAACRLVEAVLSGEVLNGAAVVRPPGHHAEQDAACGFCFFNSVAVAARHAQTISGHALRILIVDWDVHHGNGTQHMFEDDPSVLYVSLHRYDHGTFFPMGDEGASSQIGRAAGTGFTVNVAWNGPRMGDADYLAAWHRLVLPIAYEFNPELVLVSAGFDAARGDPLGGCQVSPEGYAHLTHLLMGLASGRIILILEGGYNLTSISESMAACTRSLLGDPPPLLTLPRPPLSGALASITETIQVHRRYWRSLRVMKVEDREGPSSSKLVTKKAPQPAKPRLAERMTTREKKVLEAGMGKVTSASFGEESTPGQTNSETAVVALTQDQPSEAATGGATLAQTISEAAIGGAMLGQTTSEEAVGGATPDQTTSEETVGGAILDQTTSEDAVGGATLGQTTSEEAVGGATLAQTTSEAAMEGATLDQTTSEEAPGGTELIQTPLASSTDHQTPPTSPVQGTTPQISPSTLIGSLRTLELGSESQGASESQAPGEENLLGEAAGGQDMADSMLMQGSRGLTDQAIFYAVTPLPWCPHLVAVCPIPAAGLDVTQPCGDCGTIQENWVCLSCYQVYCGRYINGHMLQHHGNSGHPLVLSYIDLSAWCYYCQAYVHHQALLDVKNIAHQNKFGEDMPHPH

[2] = target: T2, Histone deacetylase 8 (Homo sapiens, UniProt Q9BY41); assay: Inhibition of recombinant human C-terminal His-tagged HDAC8 (1 to 377 residues) expressed in baculovirus-infected insect cells using RHK(Ac)K(Ac)AMC as substrate after 60 mins by fluorimeter
T2 sequence (Q9BY41 whole entry): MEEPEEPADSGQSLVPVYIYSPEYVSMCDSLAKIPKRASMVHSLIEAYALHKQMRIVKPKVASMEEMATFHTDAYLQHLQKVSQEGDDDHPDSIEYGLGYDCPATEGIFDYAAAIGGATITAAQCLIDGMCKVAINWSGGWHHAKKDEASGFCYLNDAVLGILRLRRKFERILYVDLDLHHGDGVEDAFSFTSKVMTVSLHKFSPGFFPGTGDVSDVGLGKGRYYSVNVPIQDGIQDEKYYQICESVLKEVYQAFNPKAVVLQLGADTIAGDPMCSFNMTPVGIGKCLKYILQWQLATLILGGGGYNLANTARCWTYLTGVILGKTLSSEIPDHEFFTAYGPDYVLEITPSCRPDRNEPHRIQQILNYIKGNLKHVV

[3] = target: Histone deacetylase 2 (Homo sapiens, UniProt Q92769); assay: Inhibition of full length recombinant human C-terminal GST-tagged HDAC2 expressed in baculovirus-infected insect cells using RHKK(Ac)AMC as substrate after 60 mins by fluorimeter
[4] = target: T3, Protein deacetylase HDAC6 (Homo sapiens) (UniProt Q9UBN7); assay: Inhibition of HDAC6 in human MV4-11 cells assessed as induction of alpha-tubulin hyperacetylation after 24 hrs by Western blot method; format: cell-based
T3 sequence (whole entry): T1 sequence (Q9UBN7 whole entry)
Method in brief: (§1)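 MV4-11 cells were exposed to the inhibitor, from 5 nM to 10 µM for 24 h or at 50 nM for 10 min to 48 h. Lysates were immunoblotted for acetylated tubulin, acetylated histone H3 and HDAC6. Acetyl-tubulin was quantified by densitometry normalised to HSP90. MS-275 at 5 µM for 24 h was the comparator. Blots are representative of at least two independent experiments.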

[5] = species on record: Homo sapiens; assay: Selectivity ratio of Ki for recombinant human C-terminal GST-tagged HDAC2 to Ki for full length recombinant human N-terminal GST-tagged HDAC6
Method in brief: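 Recombinant human HDAC2 and HDAC6 enzymes, fluorescence-based activity assay. […] IC50s were curve-fitted from duplicate determinations. Ki was calculated from IC50 by the Cheng–Prusoff equation, and the ratio was taken from these Ki values. TSA served as internal standard.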

[6] = test system: MV4-11; assay: Cell cycle arrest in human MV4-11 cells assessed as accumulation at sub-G1 phase at 30 to 50 nM after 24 hrs by propidium iodide staining-based flow cytometric method; format: functional
Method in brief: (§2)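 Cells were stained with propidium iodide and analysed by flow cytometry for cell-cycle distribution and the subG1 fraction (fragmented DNA). Representative of at least two independent experiments.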

[7] = test system: Mus musculus; assay: Toxicity in DBA/1J mouse collagen-induced arthritis model assessed as effect on white blood cell count at 42.3 mg/kg, ip administered every morning for 12 to 14 days measured post last dose relative to vehicle-treated control; format: organism-based; settings: in vivo
[8] = test system: Mus musculus; assay: Antiarthritic activity in DBA/1J mouse collagen-induced arthritis model assessed as decrease in ratio of articular bone surface to articular bone volume at 42.3 mg/kg, ip administered every morning for 12 to 14 days measured post last dose by microCT method relative to vehicle-treated control; format: functional, organism-based
[9] = test system: Mus musculus; assay: Antiarthritic activity in DBA/1J mouse collagen-induced arthritis model assessed as decrease in clinical scores at 42.3 mg/kg, ip administered every morning for 6 days measured post last dose; format: functional, organism-based
Method in brief: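 Collagen type II-induced arthritis in mice, second experiment, treated at 42.3 mg/kg (equimolar dose) versus vehicle. Clinical arthritis scores were followed from the beginning of treatment.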

[10] = test system: Mus musculus; assay: Toxicity in DBA/1J mouse collagen-induced arthritis model assessed as effect on red blood cell count at 42.3 mg/kg, ip administered every morning for 12 to 14 days measured post last dose relative to vehicle-treated control; format: organism-based; settings: in vivo
[11] = test system: Mus musculus; assay: Toxicity in DBA/1J mouse collagen-induced arthritis model assessed as effect on hemoglobin concentration at 42.3 mg/kg, ip administered every morning for 12 to 14 days measured post last dose relative to vehicle-treated control; format: organism-based; settings: in vivo
[12] = test system: Mus musculus; assay: Antiarthritic activity in DBA/1J mouse collagen-induced arthritis model assessed as reduction of articular bone erosion in arthritic hind paw at 42.3 mg/kg, ip administered every morning for 12 to 14 days measured post last dose by microCT method relative to vehicle-treated control; format: functional, organism-based
[13] = test system: Jurkat; assay: Cell cycle arrest in human Jurkat cells at 5 uM after 24 hrs by propidium iodide staining-based flow cytometric method; format: functional
[14] = Inhibition of class 1 HDAC in human MV4-11 cells assessed as induction of histone hyperacetylation at 5 uM after 24 hrs by Western blot method; format: cell-based; method in brief: as §1
[15] = test system: HEL; assay: Cell cycle arrest in human HEL cells at 5 uM after 24 hrs by propidium iodide staining-based flow cytometric method; format: functional
[16] = test system: MV4-11; assay: Cell cycle arrest in human MV4-11 cells assessed as accumulation at sub-G1 phase at 5 uM after 24 hrs by propidium iodide staining-based flow cytometric method; format: functional; method in brief: as §2
[17] = test system: PBMC; assay: Induction of apoptosis in human PBMC at 5 uM after 24 hrs by Annexin V/propidium iodide staining-based flow cytometric method; format: cell-based

Chain of Histone deacetylase 2 (Q92769 whole entry): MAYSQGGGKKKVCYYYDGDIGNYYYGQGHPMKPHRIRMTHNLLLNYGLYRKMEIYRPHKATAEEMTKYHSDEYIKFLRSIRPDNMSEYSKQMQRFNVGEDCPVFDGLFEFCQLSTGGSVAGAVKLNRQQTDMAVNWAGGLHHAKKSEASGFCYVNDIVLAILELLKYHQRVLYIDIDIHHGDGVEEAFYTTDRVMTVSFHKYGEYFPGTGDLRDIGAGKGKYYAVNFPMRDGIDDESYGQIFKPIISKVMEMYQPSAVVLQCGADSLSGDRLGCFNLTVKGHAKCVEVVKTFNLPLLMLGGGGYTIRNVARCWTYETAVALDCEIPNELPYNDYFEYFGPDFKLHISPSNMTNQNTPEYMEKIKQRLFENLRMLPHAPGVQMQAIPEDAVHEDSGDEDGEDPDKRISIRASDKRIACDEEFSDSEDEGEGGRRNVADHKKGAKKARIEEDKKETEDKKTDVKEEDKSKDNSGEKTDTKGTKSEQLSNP

SMILES	pKi [1]	pKi [2]	pKi [3]	alpha-tubulin hyperacetylation (active/not active) [4]	further results
CN1C(=O)C2CN(Cc3c2c2cc(O)ccc2n3Cc2ccc(C(=O)NO)cc2)C1=O (centres undefined)	9.38				
CN1C(=O)[C@@H]2CN(Cc3c2c2ccccc2n3Cc2ccc(C(=O)NO)cc2)C1=O	9.15	6.00	5.28		
O=C(/C=C/c1ccc(Cn2c3c(c4ccccc42)CCN2C(=O)CCCC32)cc1)NO (centres undefined)	7.85	6.14	6.63		
CN1CC2CN(Cc3c2c2ccccc2n3Cc2ccc(C(=O)NO)cc2)C1=O (centres undefined)	9.29	6.28	6.32	Active	
O=C(NO)c1ccc(Cn2c3c(c4ccccc42)C2CCN(C3)C2)cc1 (centres undefined)	8.19	5.81	5.21		Ratio Ki [5]: 940
CN1C(=O)C2CN(Cc3c2c2ccccc2n3Cc2ccc(C(=O)NO)cc2)C1=S (centres undefined)	9.35	7.39	6.33	inactive	
COc1ccc2c(c1)c1c(n2Cc2ccc(C(=O)NO)cc2)CN2CC1C(=O)N(C)C2=O (centres undefined)	9.82	6.91	6.51	Active	
CN1C(=O)C2CN(Cc3c2c2ccc4ccccc4c2n3Cc2ccc(C(=O)NO)cc2)C1=O (centres undefined)	8.75				
CN1C(=O)C2CN(Cc3c2c2ccccc2n3Cc2cccc(/C=C/C(=O)NO)c2)C1=O (centres undefined)	7.14	7.88	6.11		
CN1C(=O)C2CN(Cc3c2c2ccccc2n3Cc2ccc(/C=C/C(=O)NO)cc2)C1=O (centres undefined)	8.38	6.69	7.18		
COc1ccc2c(c1)c1c(n2Cc2ccc(C(=O)NO)cc2)CN2CC1C(=O)N(C)C2 (centres undefined)	9.80	6.52	6.43	inactive	
CN1C(=O)C2CN(Cc3c2c2ccccc2n3Cc2ccc(C(=O)O)cc2)C1=O (centres undefined)	< 4.70	< 4.40	< 5.00		
COc1ccc2c3c(n(Cc4ccc(C(=O)NO)cc4)c2c1)CN1CC3C(=O)N(C)C1=O (centres undefined)	9.49	7.03	7.15	Active	
CN1C(=O)[C@H]2CN(Cc3c2c2ccccc2n3Cc2ccc(C(=O)NO)cc2)C1=O	8.70	6.53	5.50		
CN1CN2Cc3c(c4ccccc4n3Cc3ccc(C(=O)NO)cc3)C(C2)C1=O (centres undefined)	9.64	6.37	5.87	inactive	
O=C(NO)c1ccc(Cn2c3c(c4ccccc42)CCN2C(=O)CCCC32)cc1 (centres undefined)	7.52	5.78	5.14		
CN1C(=O)C2c3c(n(Cc4ccc(C(=O)NO)cc4)c4ccccc34)CCN2C1=O (centres undefined)	8.73	6.12	6.00		
Cc1[nH]c2ccccc2c1CCNCc1ccc(/C=C/C(=O)NO)cc1					Activity [6]: Active
CN1C(=O)C2CN(Cc3c2c2cc(OCCN4CCOCC4)ccc2n3Cc2ccc(C(=O)NO)cc2)C1=O.Cl (centres undefined)	9.32	6.14	6.50		Activity [7]: Non-Toxic; Activity [8]: Active; Activity [9]: Active; Activity [10]: Non-Toxic; Activity [11]: Non-Toxic; Activity [12]: Active
CN1C(=O)C2CN(Cc3c2c2cc(OCc4ccccc4)ccc2n3Cc2ccc(C(=O)NO)cc2)C1=O (centres undefined)	10.10				
Nc1ccccc1NC(=O)c1ccc(CNC(=O)OCc2cccnc2)cc1 [ENTINOSTAT]					Activity [13]: Active; inhibition (INH) [14]: Active; Activity [15]: Active; Activity [16]: Active; Activity [17]: Toxic
CN1C(=O)N2Cc3c(c4ccccc4n3Cc3ccc(C(=O)NO)cc3)C(C2)C1=S (centres undefined)	9.06	6.15	6.03	Active	
